Assay results published in ChEMBL document CHEMBL1132334, “Discovery of 1,6-naphthyridines as a novel class of potent and selective human cytomegalovirus inhibitors” (J Med Chem, 1999).
Values after ≈ are worked out from the molar mass of the structure shown.

Assays:
[1] = system: Hs68; assay: Cytotoxicity in the human fibroblast Hs 68 cell line; type: functional
Summary of the method: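 Hs68 fibroblasts plated at 1000 cells/well and incubated overnight. Medium then replaced with compound, six serial 2-fold dilutions (3.2-100 µg/mL) in triplicate, for 72 h. Proliferation read by [³H]thymidine uptake with scintillation counting and expressed as percent of untreated control; CC50 is the concentration giving 50% inhibition.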

[2] = system: Human betaherpesvirus 5; assay: Anti-HCMV activity in the human fibroblast Hs 68 cell line; type: functional, organism-based; conditions: Human betaherpesvirus 5, Hs68
Summary of the method: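 Hs68 human fibroblasts infected with HCMV strain AD169 at MOI 0.001, with or without compound, incubated 7 days. Plaques then counted under the microscope. Mean of duplicate values, experiments done at least twice.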

[3] = system: Hs68; assay: Cytotoxicity in the Hs 68 cell line; type: functional; conditions: Homo sapiens

| Structure (SMILES) | CC50 [1] | IC50 [2] | CC50 [3] |
| --- | --- | --- | --- |
| CC(C)Oc1ccccc1CNC(=O)c1ccc2cncc(Cl)c2n1 | 6 µg/mL (≈ 16.9 µM) | 0.03 µg/mL (≈ 0.0843 µM) |  |
| COc1cccc(CNC(=O)c2ccc3cnccc3n2)c1 |  | 2.1 µg/mL (≈ 7.16 µM) | 100 µg/mL (≈ 341 µM) |
| COc1ccc(CNC(=O)c2ccc3cnccc3n2)cc1 |  | > 50 µg/mL | 50 µg/mL (≈ 170 µM) |
| O=C(NCc1ccccc1)c1ccc2cnccc2n1 | 71 µg/mL (≈ 270 µM) | 1 µg/mL (≈ 3.8 µM) |  |
| CC(C)Oc1ccccc1CNC(=O)c1ccc2cncc(Br)c2n1 | 9 µg/mL (≈ 22.5 µM) | 0.15 µg/mL (≈ 0.375 µM) |  |
| CC(C)Oc1cccc(CNC(=O)c2ccc3cnccc3n2)c1 | 8.4 µg/mL (≈ 26.1 µM) | 3.6 µg/mL (≈ 11.2 µM) |  |
| O=C(NCc1ccc(Br)cc1)c1ccc2cnccc2n1 | 10 µg/mL (≈ 29.2 µM) | > 10 µg/mL |  |
| O=C(Nc1ccccc1)c1ccc2cnccc2n1 |  | 50 µg/mL (≈ 201 µM) | 50 µg/mL (≈ 201 µM) |
| CC[C@@H](C)Oc1ccccc1CNC(=O)c1ccc2cnccc2n1 | 0.1 µg/mL (≈ 0.298 µM) | 0.003 µg/mL (≈ 0.00894 µM) |  |
| CC(C)(C)Oc1ccccc1CNC(=O)c1ccc2cnccc2n1 | 4.4 µg/mL (≈ 13.1 µM) | 0.04 µg/mL (≈ 0.119 µM) |  |
| O=C(NCc1ccccc1Br)c1ccc2cnccc2n1 | 100 µg/mL (≈ 292 µM) | 0.7 µg/mL (≈ 2.05 µM) |  |
| CC[C@H](C)Oc1ccccc1CNC(=O)c1ccc2cnccc2n1 | 3.1 µg/mL (≈ 9.24 µM) | 0.03 µg/mL (≈ 0.0894 µM) |  |
| C=Cc1cncc2ccc(C(=O)NCc3ccccc3OC(C)C)nc12 | 17 µg/mL (≈ 48.9 µM) | 0.003 µg/mL (≈ 0.00864 µM) |  |
| O=C(NCCc1ccccc1)c1ccc2cnccc2n1 | 5 µg/mL (≈ 18 µM) | 0.78 µg/mL (≈ 2.81 µM) |  |
| O=C(NCc1cccc(Br)c1)c1ccc2cnccc2n1 | 50 µg/mL (≈ 146 µM) | 2.2 µg/mL (≈ 6.43 µM) |  |
| COc1ccccc1CCNC(=O)c1ccc2cnccc2n1 |  | 6 µg/mL (≈ 19.5 µM) | 17 µg/mL (≈ 55.3 µM) |
| Cc1cncc2ccc(C(=O)NCc3ccccc3OC(C)C)nc12 | 3 µg/mL (≈ 8.94 µM) | 0.0004 µg/mL (≈ 0.00119 µM) |  |
| CC(C)Oc1ccccc1CNC(=O)c1ccc2cnccc2n1 | 2.5 µg/mL (≈ 7.78 µM) | 0.005 µg/mL (≈ 0.0156 µM) |  |
| COc1ccccc1CNC(=O)c1cc(C)c2cnccc2n1 | 8 µg/mL (≈ 26 µM) | 11 µg/mL (≈ 35.8 µM) |  |
| Nc1nc2c(ncn2COC(CO)CO)c(=O)[nH]1 [GANCICLOVIR] |  | 0.3 µg/mL (≈ 1.18 µM) | 12.5 µg/mL (≈ 49 µM) |
